Test results taken from ChEMBL document CHEMBL4831494, “Synthesis and evaluation of FAK inhibitors with a 5-fluoro-7H-pyrrolo[2,3-d]pyrimidine scaffold as anti-hepatocellular carcinoma agents” (Eur J Med Chem, 2021).
The source made the active and inactive calls. No cut-off for these calls is given here.

Experiments:
[1] = Toxicity in BALB/c nude mouse assessed as effect on body weight at 30 mg/kg, ip administered for 19 days; type: organism-based; conditions: in vivo, 456 h, time 19 day
Procedure, shortened: (§1)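 Male BALB/c nude mice, six weeks old, inoculated s.c. with 1.0 × 10⁷ SMMC7721 cells. Dosing began at mean tumour 25e35 mm³; five randomized groups, n = 8. Solvent DMSO/propylene glycol/PBS 2:5:3 (vehicle 1.0 mL/kg), all given i.p. every 3 days. Tumour size (calipers) and body weight taken before each dose. V = length × width²/2. TGI = [1 − (T−T₀)/(C−C₀)] × 100.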

SMMC-7721 [2] = test: Antitumor activity against human […] cells xenografted in BALB/c nude mouse assessed as tumor size at 30 mg/kg, ip administered for 19 days (reference value: 600.8 mm3); type: functional; conditions: time 19 day; procedure, shortened: as §1
SMMC-7721 [3] = test: Antitumor activity against human […] cells xenografted in BALB/c nude mouse assessed as tumor growth inhibition at 30 mg/kg, ip administered for 19 days; type: functional; conditions: SMMC-7721, ip, 456 h, time 19 day, read-out: TGI; procedure, shortened: as §1
[4] = Toxicity in BALB/c nude mouse assessed as animal's mortality at 30 mg/kg, ip measured on day 11; type: organism-based; conditions: in vivo, 264 h, time 11 day
Procedure, shortened: (§2)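 Six-week-old male BALB/c nude mice bearing subcutaneous SMMC7721 xenografts (1.0 × 10⁷ cells); dosing started at mean tumor 25-35 mm³, n = 8 per group. Ip every 3 days in DMSO/propylene glycol/PBS (2:5:3); vehicle 1.0 mL/kg as negative control. Body weight weighed and deaths recorded every 3 days before each dose, through day 19.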

SMMC-7721 [5] = test: cells; conditions: Homo sapiens, SMMC-7721, 48 h
Focal adhesion kinase 1 [6] = target: T1, Focal adhesion kinase 1 (Homo sapiens, UniProt Q05397); test: Inhibition of FAK (unknown origin) using Poly(Glu,Tyr) and ATP as substrate measured after 40 mins by Kinase-Glo Plus luminescence assay
Target sequence in this assay (Q05397 whole entry): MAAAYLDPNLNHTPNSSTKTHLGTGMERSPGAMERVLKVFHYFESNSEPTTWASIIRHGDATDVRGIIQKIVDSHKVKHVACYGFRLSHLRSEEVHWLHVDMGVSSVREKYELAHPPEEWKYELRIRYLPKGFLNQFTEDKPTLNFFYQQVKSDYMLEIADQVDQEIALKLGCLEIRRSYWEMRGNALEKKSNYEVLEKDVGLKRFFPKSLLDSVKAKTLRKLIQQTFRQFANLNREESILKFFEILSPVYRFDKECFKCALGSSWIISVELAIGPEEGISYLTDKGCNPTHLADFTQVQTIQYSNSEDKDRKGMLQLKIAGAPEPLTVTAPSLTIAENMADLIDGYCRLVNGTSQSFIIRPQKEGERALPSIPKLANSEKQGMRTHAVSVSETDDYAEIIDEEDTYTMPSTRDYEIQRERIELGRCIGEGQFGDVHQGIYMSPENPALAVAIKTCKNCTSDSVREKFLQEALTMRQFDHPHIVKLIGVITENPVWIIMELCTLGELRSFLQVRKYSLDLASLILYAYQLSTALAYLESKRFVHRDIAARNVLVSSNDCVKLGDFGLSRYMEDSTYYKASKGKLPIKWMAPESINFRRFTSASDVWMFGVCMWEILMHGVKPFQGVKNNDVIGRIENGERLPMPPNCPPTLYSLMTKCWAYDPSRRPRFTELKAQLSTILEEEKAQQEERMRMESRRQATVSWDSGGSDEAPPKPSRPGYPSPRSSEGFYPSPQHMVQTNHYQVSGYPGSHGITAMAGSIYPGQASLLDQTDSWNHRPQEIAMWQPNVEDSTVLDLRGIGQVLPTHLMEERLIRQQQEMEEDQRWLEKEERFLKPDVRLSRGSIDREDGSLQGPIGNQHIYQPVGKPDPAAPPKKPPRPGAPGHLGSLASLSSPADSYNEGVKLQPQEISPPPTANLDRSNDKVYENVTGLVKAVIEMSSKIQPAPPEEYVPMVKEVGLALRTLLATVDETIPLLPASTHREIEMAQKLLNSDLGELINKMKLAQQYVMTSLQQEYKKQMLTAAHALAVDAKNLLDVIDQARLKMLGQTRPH

cells = conditions: Homo sapiens, YY-8103, 48 h
Focal adhesion kinase 1 [7] = target: T1, Focal adhesion kinase 1; test: Inhibition of FAK phosphorylation in human HCC cells assessed as upregulation of FOXO phosphorylation at 30 uM by KEGG analysis; type: cell-based
Target sequence in this assay (Q05397 2-1052 limits assumed): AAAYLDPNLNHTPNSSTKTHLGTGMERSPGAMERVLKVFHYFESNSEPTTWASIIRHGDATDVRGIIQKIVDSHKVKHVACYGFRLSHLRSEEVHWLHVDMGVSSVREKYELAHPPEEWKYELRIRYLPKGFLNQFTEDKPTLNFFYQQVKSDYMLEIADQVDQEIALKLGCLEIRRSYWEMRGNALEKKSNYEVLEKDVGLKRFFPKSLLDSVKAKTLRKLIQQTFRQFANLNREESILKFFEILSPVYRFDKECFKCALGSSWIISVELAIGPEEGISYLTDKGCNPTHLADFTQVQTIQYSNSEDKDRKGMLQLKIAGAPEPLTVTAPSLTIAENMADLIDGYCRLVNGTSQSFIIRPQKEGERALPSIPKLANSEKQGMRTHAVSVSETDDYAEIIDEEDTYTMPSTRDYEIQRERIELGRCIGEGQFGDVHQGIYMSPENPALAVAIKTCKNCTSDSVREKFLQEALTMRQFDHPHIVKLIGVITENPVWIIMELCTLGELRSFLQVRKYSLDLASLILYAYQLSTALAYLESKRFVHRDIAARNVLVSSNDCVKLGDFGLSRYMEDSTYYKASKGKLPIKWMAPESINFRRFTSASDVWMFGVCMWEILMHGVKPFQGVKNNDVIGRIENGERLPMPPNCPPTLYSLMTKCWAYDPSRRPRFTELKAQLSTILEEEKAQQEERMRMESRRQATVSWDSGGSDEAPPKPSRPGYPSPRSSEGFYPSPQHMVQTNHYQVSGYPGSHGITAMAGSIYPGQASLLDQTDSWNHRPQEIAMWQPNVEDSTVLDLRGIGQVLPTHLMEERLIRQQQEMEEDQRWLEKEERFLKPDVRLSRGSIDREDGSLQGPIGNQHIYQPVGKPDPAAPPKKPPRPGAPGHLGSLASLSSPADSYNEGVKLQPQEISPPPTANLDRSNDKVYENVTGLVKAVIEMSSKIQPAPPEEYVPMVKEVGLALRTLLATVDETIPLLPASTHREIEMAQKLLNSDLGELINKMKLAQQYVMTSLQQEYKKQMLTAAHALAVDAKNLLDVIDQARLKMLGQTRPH

[8] = Acute toxicity in Kunming mouse assessed as body weight at 5 to 200 mg/kg, ip observed for 10 days; type: organism-based; conditions: in vivo, 240 h, dose 5-200 mg/kg, time 10 day
Procedure, shortened: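 Kunming mice (18-22 g), 30 animals in 5 groups of 6 (3 male, 3 female); single intraperitoneal dose of 0, 5, 10, 50 or 200 mg/kg in DMSO/propylene glycol/PBS (2/5/3). Animals observed and weighed daily for 10 days.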

[9] = AUC (0 to infinity) in Sprague-Dawley rat at 10 mg/kg, po by LC-MS/MS analysis; type: ADME, organism-based; set-up: time infinity, route oral, dose 10 mg/kg; conditions: in vivo
Procedure, shortened: (§3)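 Male SD rats, 6e8 weeks, 220 30 g, three per route (p.o. or i.v.). Compound given in DMSO/Solutol/saline (5/10/85). Centrifuged 6800 g for 6 min at 2e8 °C, frozen near −80 °C, analysed by LC-MS/MS. Mean ± SEM, n = 3.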

[10] = Upregulation of integrin beta1 phosphorylation at Thr788 residue in human HCC cells at 30 uM by KEGG analysis relative to control; type: functional
[11] = Half life in Sprague-Dawley rat at 10 mg/kg, po measured upto 24 hrs by LC-MS/MS analysis; type: ADME, organism-based; conditions: in vivo; procedure, shortened: as §3
Focal adhesion kinase 1 [12] = target: T1, Focal adhesion kinase 1; test: Inhibition of FAK phosphorylation in human HCC cells assessed as reduction in mTOR phosphorylation at 30 mg/kg by KEGG analysis
Target sequence in this assay (Q05397 2-1052 limits assumed): as above

[13] = Half life in Sprague-Dawley rat at 2 mg/kg, iv measured upto 24 hrs by LC-MS/MS analysis; type: ADME, organism-based; conditions: in vivo; procedure, shortened: as §3
[14] = Volume of distribution at steady state in Sprague-Dawley rat at 2 mg/kg, iv measured upto 24 hrs by LC-MS/MS analysis; type: ADME, organism-based; conditions: in vivo; procedure, shortened: as §3
[15] = MRT (0 to infinity) in Sprague-Dawley rat at 10 mg/kg, po by LC-MS/MS analysis; type: ADME, organism-based; conditions: in vivo; procedure, shortened: as §3
[16] = Oral bioavailability in Sprague-Dawley rat 10 mg/kg measured upto 24 hrs by LC-MS/MS analysis; type: ADME, organism-based; conditions: in vivo; procedure, shortened: as §3
[17] = Toxicity in BALB/c nude mouse assessed as animal's mortality at 10 to 30 mg/kg, ip administered for 19 days; type: organism-based; conditions: in vivo, 456 h, dose 10-30 mg/kg, time 19 day; procedure, shortened: as §2
[18] = Cmax in Sprague-Dawley rat at 10 mg/kg, po measured upto 24 hrs by LC-MS/MS analysis; type: ADME, organism-based; set-up: route oral, dose 10 mg/kg, time <=24; conditions: in vivo; procedure, shortened: as §3
[19] = AUC (0 to t) in Sprague-Dawley rat at 2 mg/kg, iv measured upto 24 hrs by LC-MS/MS analysis; type: ADME, organism-based; set-up: route intravenous, dose 2 mg/kg, time <=24; conditions: in vivo
[20] = Clearance in Sprague-Dawley rat at 2 mg/kg, iv measured upto 24 hrs by LC-MS/MS analysis; type: ADME, organism-based; conditions: in vivo; procedure, shortened: as §3
[21] = Toxicity in BALB/c nude mouse assessed as effect on body weight at 10 to 30 mg/kg, ip administered for 19 days; type: organism-based; conditions: in vivo, 456 h, dose 10-30 mg/kg, time 19 day; procedure, shortened: as §2
Focal adhesion kinase 1 [22] = target: T1, Focal adhesion kinase 1; test: Inhibition of FAK phosphorylation in human HCC cells assessed as reduction in Akt phosphorylation at 30 mg/kg by KEGG analysis
Target sequence in this assay (Q05397 2-1052 limits assumed): as above

Focal adhesion kinase 1 [23] = target: T1, Focal adhesion kinase 1; test: Inhibition of FAK phosphorylation in human HCC cells at 30 mg/kg by KEGG analysis
Target sequence in this assay (Q05397 2-1052 limits assumed): as above

SMMC-7721 [24] = test: Antitumor activity against human […] cells xenografted in BALB/c nude mouse assessed as tumor size at 10 mg/kg, ip administered for 19 days (reference value: 600.8 mm3); type: functional; conditions: time 19 day; procedure, shortened: as §1
[25] = AUC (0 to infinity) in Sprague-Dawley rat at 2 mg/kg, iv by LC-MS/MS analysis; type: ADME, organism-based; set-up: route intravenous, time infinity, dose 2 mg/kg; conditions: in vivo; procedure, shortened: as §3
Focal adhesion kinase 1 [26] = target: T1, Focal adhesion kinase 1; test: Inhibition of FAK phosphorylation in human HCC cells assessed as reduction in NFkappaB phosphorylation at 30 mg/kg by KEGG analysis
Target sequence in this assay (Q05397 2-1052 limits assumed): as above

[27] = MRT (0 to t) in Sprague-Dawley rat at 2 mg/kg, iv measured upto 24 hrs by LC-MS/MS analysis; type: ADME, organism-based; conditions: in vivo; procedure, shortened: as §3
[28] = MRT (0 to t) in Sprague-Dawley rat at 10 mg/kg, po measured upto 24 hrs by LC-MS/MS analysis; type: ADME, organism-based; conditions: in vivo; procedure, shortened: as §3
[29] = MRT (0 to infinity) in Sprague-Dawley rat at 2 mg/kg, iv by LC-MS/MS analysis; type: ADME, organism-based; conditions: in vivo; procedure, shortened: as §3
Focal adhesion kinase 1 [30] = target: T1, Focal adhesion kinase 1; test: Inhibition of FAK phosphorylation in human HCC cells assessed as reduction in PDK1 phosphorylation at 30 mg/kg by KEGG analysis
Target sequence in this assay (Q05397 2-1052 limits assumed): as above

[31] = Tmax in Sprague-Dawley rat at 10 mg/kg, po measured upto 24 hrs by LC-MS/MS analysis; type: ADME, organism-based; conditions: in vivo; procedure, shortened: as §3
[32] = Cmax in Sprague-Dawley rat at 2 mg/kg, iv measured upto 24 hrs by LC-MS/MS analysis; type: ADME, organism-based; set-up: route intravenous, dose 2 mg/kg, time <=24; conditions: in vivo; procedure, shortened: as §3
[33] = AUC (0 to t) in Sprague-Dawley rat at 10 mg/kg, po measured upto 24 hrs by LC-MS/MS analysis; type: ADME, organism-based; set-up: route oral, dose 10 mg/kg, time <=24; conditions: in vivo; procedure, shortened: as §3
[34] = Tmax in Sprague-Dawley rat at 2 mg/kg, iv measured upto 24 hrs by LC-MS/MS analysis; type: ADME, organism-based; conditions: in vivo; procedure, shortened: as §3

CN(c1ncccc1CNc1nc(Nc2ccc3c(c2)CC(=O)N3)ncc1C(F)(F)F)S(C)(=O)=O [PF-00562271]
Activity [1]: Non-Toxic | Activity (SMMC-7721 [2]): 295.9 mm3 | inhibition in vivo at 30 mg/kg (SMMC-7721 [3]): 54.1% | Activity [4]: Toxic

CNC(=O)c1cc(Oc2ccc(NC(=O)Nc3ccc(Cl)c(C(F)(F)F)c3)cc2)ccn1 [SORAFENIB]
Activity [1]: Non-Toxic | Activity (SMMC-7721 [2]): 343.4 mm3 | inhibition in vivo at 30 mg/kg (SMMC-7721 [3]): 45.1% | Activity [4]: Non-Toxic

CN(c1ncccc1CNc1nc(Nc2ccc(F)cc2)nc2[nH]cc(F)c12)S(C)(=O)=O
IC50 (SMMC-7721 [5]): 27.9 µM | IC50 (Focal adhesion kinase 1 [6]): 0.038 µM | IC50 (cells): > 100 µM

Cc1cc2c(NCc3cccnc3N(C)S(C)(=O)=O)nc(Nc3ccc4c(c3)CC(=O)N4)nc2[nH]1
IC50 (SMMC-7721 [5]): > 100 µM | IC50 (Focal adhesion kinase 1 [6]): 12 µM | IC50 (cells): > 100 µM

CNC(=O)c1ccccc1Nc1nc(Nc2cccc(NC(C)=O)c2)nc2[nH]cc(F)c12
inhibition (Focal adhesion kinase 1 [7]): Active | Activity [8]: Non-Toxic | AUC(0-inf) [9]: 119 ng·h/mL | fold change (FC) [10]: 2.82 | half-life [11]: 3.65 h | inhibition (Focal adhesion kinase 1 [12]): Active | half-life [13]: 1.46 h | Vdss [14]: 1.8426 L/kg | IC50 (SMMC-7721 [5]): 10.1 µM | Activity (SMMC-7721 [2]): 153.5 mm3 | MRT inf [15]: 6.62 h | bioavailability [16]: 0.83% | inhibition in vivo at 30 mg/kg (SMMC-7721 [3]): 78.6% | Activity [17]: Non-Toxic | Cmax [18]: 15.4 ng/mL | IC50 (Focal adhesion kinase 1 [6]): 0.012 µM | AUC(0-t) at 24 h [19]: 2300 ng·h/mL | CL [20]: 14.49 mL/min/kg | Activity [21]: Non-Toxic | inhibition (Focal adhesion kinase 1 [22]): Active | inhibition (Focal adhesion kinase 1 [23]): Active | Activity (SMMC-7721 [24]): 348.3 mm3 | AUC(0-inf) [25]: 2300 ng·h/mL | inhibition (Focal adhesion kinase 1 [26]): Active | MRT last at 24 h [27]: 0.51 h | MRT last at 24 h [28]: 4.54 h | IC50 (cells): 2.39 µM | MRT [29]: 0.53 h | inhibition (Focal adhesion kinase 1 [30]): Active | Tmax [31]: 4.67 h | Cmax [32]: 5020 ng/mL | AUC(0-t) at 24 h [33]: 95.5 ng·h/mL | Tmax [34]: 4.8 min

CN(c1ncccc1CNc1nc(Nc2ccccc2)nc2[nH]cc(F)c12)S(C)(=O)=O
IC50 (SMMC-7721 [5]): > 100 µM | IC50 (Focal adhesion kinase 1 [6]): 0.032 µM | IC50 (cells): > 100 µM
